S1P1 ag-PAM: S1P1 (human) agonism or agonism potentiation | S1P1 CRE-bla cells, forskolin, beta-lactamase FRET, potentiator mode; S1P1 agonist co-added at EC20, 2 nM; 100% = saturating reference agonist, 0% = basal | AID 449 | activation, % at 9.5 µM | 56,000 tested, 0.57% active;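 active = activation above a cutoff set at the mean activation of all tested compounds plus 3 SD, cut at about 54% in these data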;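 also: forskolin at 4 µM as EC80 and the EC20 agonist is SEW2871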
S1P3 agonist: agonists of human S1P3 receptor | Q99500 | S1P3 NFAT-BLA reporter cells, agonism, FRET ratio; relative to 1 µM S1P, basal subtracted | activation, % at 4.5 µM | 60,000 tested, 0.1% active | AID 373;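 active = activation above the screen-wide mean plus 3 SD, cut at about 4.5% in these data, passing the limit was not always enough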
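material = human S1P3 NFAT-BLA reporter CHO cells | schedule = 4 h compound at 37 °C, 2 h substrate at RT | measured by = fluorescent BLA substrate, ex 405 nm, em 460/535 nm ratio | controls = 1 µM S1P reference | replication = primary once, confirmation triplicate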
M1 antag: antagonists of rat M1 muscarinic receptor. B-score at 10 µM. CHO-M1 cells, Fluo-4 calcium, ACh EC80 antagonist mode; hits give low values. 64,000 tested, 3.4% active. AID 628;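 active = calcium fluorescence response, raw or row-and-column corrected B-score, differing from the plate sample mean either way at a set confidence level, mostly lower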
M1 ag: activates the M1 muscarinic receptor; CHO-M1 cells, Fluo-4 calcium fluorescence, agonist mode; hits give high values; B-score at 10 µM; 64,000 tested, 3% active; AID 626;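 active = fluorescence rise, raw or as B-score row- and column-corrected plate score, outside the 99.7% band of its plate's samples, either direction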
D1 allo mod: allosterically modulates the human D1 dopamine receptor; P21728; HEK293 D1, CRE-luciferase, dopamine EC30 potentiation; actives deviate in either direction; B-score at 10 µM; 58,000 tested, 5.9% active;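 active = luminescence count or its row- and column-corrected plate score outside the 99.7% band of the plate's sample wells, on either side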
Target sequence (P21728 whole entry, looked up): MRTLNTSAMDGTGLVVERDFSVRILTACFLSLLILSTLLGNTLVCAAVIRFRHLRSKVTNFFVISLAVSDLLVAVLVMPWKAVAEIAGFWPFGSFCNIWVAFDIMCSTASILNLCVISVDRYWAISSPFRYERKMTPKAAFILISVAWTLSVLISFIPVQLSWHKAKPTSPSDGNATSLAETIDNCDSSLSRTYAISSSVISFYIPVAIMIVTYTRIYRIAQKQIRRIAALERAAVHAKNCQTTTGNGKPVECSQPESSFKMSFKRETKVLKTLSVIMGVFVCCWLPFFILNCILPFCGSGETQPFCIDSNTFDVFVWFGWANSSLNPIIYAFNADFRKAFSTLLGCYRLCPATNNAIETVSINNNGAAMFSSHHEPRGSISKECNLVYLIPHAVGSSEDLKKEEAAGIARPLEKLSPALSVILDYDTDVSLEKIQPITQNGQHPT
D1 mod confirm: D1 receptor (human) allosteric modulation, confirmed. shares compounds with D1 allo mod. HEK293 D1 CRE-luciferase, dopamine EC30 potentiation; hits give high values. luminescence at 10 µM. 2,200 tested, 88% active. AID 642;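 active = luminescence in either of two replicates above the same-plate mean plus 3 SD of the low-dose dopamine control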
D1 no dopamine: secondary test of D1 modulators: activity without dopamine. shares compounds with D1 allo mod. HEK293 D1 CRE-luciferase, luminescence, no dopamine; hits give high values. luminescence at 10 µM. 1,900 tested, 0.8% active. AID 646; in the data active = luminescence above about 3900
Isoprot counter: isoproterenol response counter-screen activity for D1 modulators | 2,200 tested, 63% active | calls only at 10 µM | shares compounds with D1 allo mod | HEK293 D1 CRE-luciferase, isoproterenol EC30 counter-screen;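 active = luminescence in either replicate above plate mean of wells with a partly effective reference agonist dose plus 3 SD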;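 also: isoproterenol raises cAMP through native beta-adrenoceptor Gs so signal bypasses D1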
Large screens that a line does not name were inactive (follow-up assays come after a bar, where shown). Hits are enriched below; roughly 11% of the tested compounds scored in any of these assays.

COc1ccc(C(=O)COC(=O)CSCc2c(C)noc2C)cc1OC	D1 allo mod 7.6 | D1 mod confirm 17860 | D1 no dopamine inactive | Isoprot counter active
CN(C)C(=O)N1CCC(C(=O)NCc2ccc(F)cc2Cl)CC1	D1 allo mod 3.9 | D1 mod confirm inactive | D1 no dopamine inactive | Isoprot counter inactive
Cc1cc(=O)oc(C)c1C(=O)NCCCN1CCN(c2ccccc2F)CC1	none (no result: S1P1 ag-PAM, S1P3 agonist)
FC(F)Sc1nnc(-c2cccs2)n1-c1ccccc1	D1 allo mod 6.9 (no result: S1P1 ag-PAM) | D1 mod confirm 13848 | D1 no dopamine inactive | Isoprot counter active
O=c1c(=O)n(O)c2ccccc2n1O	none
CCC(C)Nc1nc(OC)nc(N(C)C#N)n1 (stereo not given)	D1 allo mod 6.9 | D1 mod confirm 12160 | D1 no dopamine inactive | Isoprot counter inactive
Cc1cc(N2CCN(C(=O)OC(C)(C)C)CC2)n2ncnc2n1	none
CC(Sc1nnc(C2CCCCC2)n1N)C(=O)NCc1ccc2c(c1)OCO2 (stereo not given)	none
CC(NC(=O)c1ccccc1O)c1ccccc1 (stereo not given)	none (no result: S1P1 ag-PAM, S1P3 agonist)
C=C(C)c1cccc(C(C)(C)NC(=O)Nn2cnnc2)c1	D1 allo mod 5.95 | D1 mod confirm inactive | D1 no dopamine inactive | Isoprot counter inactive
CCOC(=O)c1sc(NC(NC(=O)c2ccco2)(C(=O)OC)C(F)(F)F)nc1C (stereo not given)	D1 allo mod 5.6 | D1 mod confirm 8940 | D1 no dopamine inactive | Isoprot counter active
COc1ccc(-c2csc(NC(C)=O)n2)cc1OC	D1 allo mod 6.1 (no result: S1P1 ag-PAM) | D1 mod confirm 10116 | D1 no dopamine inactive | Isoprot counter active
Nc1nc(-c2ccc(Br)s2)c(Br)s1	none
CCOc1cc(C(=O)OCC(=O)NCc2ccco2)cc(OCC)c1OCC	none
CCCn1nnc(NC(=O)COc2ccc(C3CCCCC3)cc2)n1	none
C=CCC(CC=C)(C(=O)O)c1ccccc1	none
O=C(Nc1ccc(S(=O)(=O)NC2CCCC2)cc1)c1cnccn1	none
Cc1cc(NC(=O)c2cc(C3CC3)on2)no1	none (no result: D1 allo mod)
CC(OC(=O)c1ccco1)C(=O)NC1CCCCC1 (stereo not given)	none
CCOC(=O)c1oc2ccccc2c1NC(=O)c1cccc(OC)c1OC	D1 allo mod 16 | D1 mod confirm 20936 | D1 no dopamine inactive | Isoprot counter active
COc1ccc(S(=O)(=O)N2CCC(C(=O)N3CCCCC3)CC2)cc1OC	D1 allo mod 7.65 | D1 mod confirm 12168 | D1 no dopamine inactive | Isoprot counter active
COc1ccc(-c2nn3cnnc3s2)cc1OC	D1 allo mod 13 | D1 mod confirm 16540 | D1 no dopamine inactive | Isoprot counter active
COc1cccc(-c2nnn(CCC(=O)O)n2)c1	none
COc1ccc(-c2cc(C(F)(F)F)nc(N3CCN(C)CC3)n2)cc1	none (no result: S1P1 ag-PAM, S1P3 agonist, M1 antag, M1 ag)
CCOc1cc(C(=O)Nc2ccc3c(c2)OCO3)ccc1OC(F)F	D1 allo mod 7.6 | D1 mod confirm 13356 | D1 no dopamine inactive | Isoprot counter active
COc1cc(C(=O)Nc2nnc(CC(=O)N3CCOCC3)s2)cc(OC)c1OC	none
CC(C)C(=O)Nc1cc(=O)[nH]c2ncnn12	none
CCOC(=O)c1c(-c2cccs2)csc1NC(=O)CN1CCOCC1	D1 allo mod 11 | D1 mod confirm 19940 | D1 no dopamine inactive | Isoprot counter active
CCN=C1SC(CC(=O)NC(N)=O)C(=O)N1CC (stereo not given)	D1 allo mod 4.3 (no result: S1P1 ag-PAM, S1P3 agonist) | D1 mod confirm 20476 | D1 no dopamine inactive | Isoprot counter active
COc1ccc(C)cc1NC(=O)CSc1nnc(-c2ccc(OC)c(OC)c2)n1N	D1 allo mod 22 (no result: S1P1 ag-PAM, S1P3 agonist) | D1 mod confirm 18440 | D1 no dopamine inactive | Isoprot counter active

Assay outcomes deposited in PubChem by several laboratories.
